Molecules are shown by their SMILES.

A short description of the first data set: Intrinsic clearance in human liver microsomes by LC-MS/MS analysis. In kind it is ADME, Microsome. The following applies: liver microsomes, read-out: CLH. In outline: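 Human liver microsomes were incubated with compound and samples analyzed by LC/MS/MS. Clint is expressed as μL/min/mg.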
For `CN(CCNc1ncc(-c2ccc3c(Nc4cnccn4)ccnc3c2)cn1)C(=O)OC(C)(C)C`, the microsomal CLint was over 300 µL/min/mg.

On to `CN1CCN(c2ncc(-c3ccc4c(Nc5cnccn5)ccnc4c3)cn2)CC1`, for which the microsomal CLint was found to be 180 µL/min/mg.

Staying with this data set, now noted: microsomes.
The compound `CN1CC2(CCN(c3ncc(-c4ccc5c(Nc6cnccn6)ccnc5c4)cn3)C2)C1` gave a Microsomal intrinsic clearance of 43 µL/min/mg.

For the compound `Cc1cnc(Nc2ccnc3cc(-c4cnc(N5CCCN(C)CC5)nc4)ccc23)cn1`, the Microsomal intrinsic clearance was 100 µL/min/mg.

Compound `COC(=O)[C@@H]1CCCN1c1ncc(-c2ccc3c(Nc4cnccn4)ccnc3c2)cn1` had a Microsomal intrinsic clearance of 220 µL/min/mg.

The compound `CCN1CCN(c2ncc(-c3ccc4c(Nc5cnccn5)ccnc4c3)cn2)CC1` came in with a Microsomal intrinsic clearance of over 300 µL/min/mg.

`CCCN1CCCN(c2ncc(-c3ccc4c(Nc5cnccn5)ccnc4c3)cn2)CC1` displayed a Microsomal intrinsic clearance of 300 µL/min/mg.

Consider `Cc1nccnc1Nc1ccnc2cc(-c3cnc(N4CCCN(C)CC4)nc3)ccc12`, for which the Microsomal intrinsic clearance is 79 µL/min/mg.

The compound `CN1CCN(c2ncc(-c3ccc4c(Nc5cnccn5)ccnc4c3)cn2)CC1.CS(=O)(=O)O` gave a Microsomal intrinsic clearance of 170 µL/min/mg.

On to `CN1CCN(c2ncc(-c3ccc4c(NC5CCOCC5)ccnc4c3)cn2)CC1`, for which the Microsomal intrinsic clearance is 94 µL/min/mg.

With `c1cnc(Nc2ccnc3cc(-c4cnc(N5CCCCCC5)nc4)ccc23)cn1`, the Microsomal intrinsic clearance was over 300 µL/min/mg.

Turning to `COc1ccc(NC(=O)c2ccc(-c3cnc(N4CCCN(C)CC4)nc3)cc2O)cc1Cl`, the Microsomal intrinsic clearance came to 24 µL/min/mg.

The compound `CCCn1cc/c(=N\c2cnccn2)c2ccc(-c3cnc(N4CCCN(C)CC4)nc3)cc21` yielded a Microsomal intrinsic clearance of 51 µL/min/mg.

Consider `CC(C)(C)OC(=O)NCCNc1ncc(-c2ccc3c(Nc4cnccn4)ccnc3c2)cn1`, for which the Microsomal intrinsic clearance is over 300 µL/min/mg.

`CCN1CCCN(c2ncc(-c3ccc4c(Nc5cnccn5)ccnc4c3)cn2)CC1` returned a Microsomal intrinsic clearance of 200 µL/min/mg.

The compound `CN1CCN(c2ncc(-c3ccc4c(N[C@@H]5CCCC[C@H]5O)ccnc4c3)cn2)CC1` gave a Microsomal intrinsic clearance of 160 µL/min/mg.

Compound `CN1CCN(c2ncc(-c3ccc4c(Nc5cnccn5)ccnc4c3)cn2)CC1.Cl` had a Microsomal intrinsic clearance of 160 µL/min/mg.

In the case of `c1cnc(Nc2ccnc3cc(-c4cnc(N5CCNCC5)nc4)ccc23)cn1`, the Microsomal intrinsic clearance was 30 µL/min/mg.

With `CCn1cc/c(=N\c2cnccn2)c2ccc(-c3cnc(N4CCCN(C)CC4)nc3)cc21`, the Microsomal intrinsic clearance was 38 µL/min/mg.

Regarding `CN1CCN(c2ccc(-c3ccc4c(Nc5cnccn5)ccnc4c3)cc2)CC1`, the Microsomal intrinsic clearance is 61 µL/min/mg.

Turning to `CN1CCN(c2ncc(-c3ccc4c(NC5CCCCC5)ccnc4c3)cn2)CC1`, the Microsomal intrinsic clearance was 300 µL/min/mg.

In the case of `CN(C)CCN(C)c1ncc(-c2ccc3c(Nc4cnccn4)ccnc3c2)cn1`, the Microsomal intrinsic clearance is 45 µL/min/mg.

The compound `CN1C[C@H]2C[C@@H]1CN2c1ncc(-c2ccc3c(Nc4cnccn4)ccnc3c2)cn1` returned a Microsomal intrinsic clearance of 41 µL/min/mg.

`CN1CCCN(c2ncc(-c3ccc4c(N(C)c5cnccn5)ccnc4c3)cn2)CC1`: the Microsomal intrinsic clearance came out at 170 µL/min/mg.

In turn, `CN1CCN(c2ncc(Nc3ccc4c(Nc5cnccn5)ccnc4c3)cn2)CC1` displayed a Microsomal intrinsic clearance of 46 µL/min/mg.

`CN1CCN(c2ncc(-c3ccc4c(NCC5CCOCC5)ccnc4c3)cn2)CC1`: the Microsomal intrinsic clearance amounted to 170 µL/min/mg.

`CN1CCC2(CCN(c3ncc(-c4ccc5c(Nc6cnccn6)ccnc5c4)cn3)C2)C1` (stereo not drawn) returned a Microsomal intrinsic clearance of 77 µL/min/mg.

For the compound `CN1CCCN(c2ncc(-c3ccc4c(Nc5cnccn5)ccnc4c3)cn2)CC1`, the Microsomal intrinsic clearance is 77 µL/min/mg.

`Cc1cncc(Nc2ccnc3cc(-c4cnc(N5CCCN(C)CC5)nc4)ccc23)n1`: the Microsomal intrinsic clearance was found to be 72 µL/min/mg.

`O=C(O)CN1CCN(c2ncc(-c3ccc4c(Nc5cnccn5)ccnc4c3)cn2)CC1` returned a Microsomal intrinsic clearance of 53 µL/min/mg.

`O=C(O)[C@@H]1CCCN1c1ncc(-c2ccc3c(Nc4cnccn4)ccnc3c2)cn1`: the Microsomal intrinsic clearance is under 3 µL/min/mg.

`CN1CCN(c2ncc(-c3ccc4c(Nc5cnccn5)ccnc4c3)cn2)CC1.O=C(O)CC(O)(CC(=O)O)C(=O)O` displayed a Microsomal intrinsic clearance of 190 µL/min/mg.

Compound `NCCNc1ncc(-c2ccc3c(Nc4cnccn4)ccnc3c2)cn1` returned a Microsomal intrinsic clearance of 86 µL/min/mg.

`CN1C[C@@H]2C[C@H]1CN2c1ncc(-c2ccc3c(Nc4cnccn4)ccnc3c2)cn1` came in with a Microsomal intrinsic clearance of 37 µL/min/mg.

Another data set can be described thus: Chemical stability in 0.01 N HCl solution at 2 mg up to 16 hrs by LC-MS analysis.
Conditions: not given
The data set is classed as physicochemical.
As for `CN1CCCN(c2ncc(-c3ccc4/c(=N/c5cnccn5)ccn(C)c4c3)cn2)CC1`, the Stability entry is “Stable”.

A further data set is described as follows: Chemical stability in 0.01 N NaOH solution at 2 mg up to 16 hrs by LC-MS analysis. The data set is classed as physicochemical.
Conditions: not given
With `CN1CCCN(c2ncc(-c3ccc4/c(=N/c5cnccn5)ccn(C)c4c3)cn2)CC1`, the Stability result is “Stable”.

Another data set is described as follows: Stability in presence of GSH at 2.3 mg up to 24 hrs by LC-MS analysis. The data set is classed as physicochemical.
Conditions: not given
For `CN1CCCN(c2ncc(-c3ccc4/c(=N/c5cnccn5)ccn(C)c4c3)cn2)CC1`, the Stability entry was “Stable”.

A further data set is described as follows: Stability in presence of sodium cyanide at 2.3 mg up to 24 hrs by LC-MS analysis. The data set is classed as physicochemical.
Conditions: not given
On to `CN1CCCN(c2ncc(-c3ccc4/c(=N/c5cnccn5)ccn(C)c4c3)cn2)CC1`, for which the Stability result is recorded as “Stable”.

These data come from ChEMBL document CHEMBL4371073, “Improvement of Aqueous Solubility of Lapatinib-Derived Analogues: Identification of a Quinolinimine Lead for Human African Trypanosomiasis Drug Development” (J Med Chem, 2019).
